High-throughput results: PubChem BioAssay, Johns Hopkins Ion Channel Center
Only some compounds are listed: those with a hit (about 2.3% of all), similar ones and a draw of the others.
TRPC4 act: activators of mouse TRPC4 channel; Q9QUQ5; HEK293 TRPC4beta/mu-opioid, Fluo4 calcium fluorescence; active compounds read high; B-score at 10 µM; actives 0.49% (n = 310,000); AID 2237;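 active = B-score above 5 SD of library B-scores, and initial fluorescence ratio not above library mean plus 5 SD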;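 also: positive B-score marks a calcium rise read as TRPC4 activation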
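Incubation: 45 min room-temperature Fluo4 loading, 110 s read / System: HEK293 cells stably co-expressing mouse TRPC4beta and mu-opioid receptor / Signal: Fluo4 fluorescence, kinetic / Control set: buffer (low) and maximal DAMGO (high) / Measure: integrated baseline-normalised fluorescence ratio, converted to per-well B score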
TRPC6 act: activators of mouse TRPC6 channel | Q61143 | HEK293-TRPC6 membrane potential dye fluorescence; active compounds read high | B-score at 10 µM | actives 0.13% (n = 310,000) | AID 2550;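 active = B-score of the integrated fluorescence ratio above library mean plus 3 SD, and starting fluorescence ratio within library mean plus 5 SD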;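 also: higher score means more depolarization so channel activation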
Target sequence (Q61143 whole entry, looked up): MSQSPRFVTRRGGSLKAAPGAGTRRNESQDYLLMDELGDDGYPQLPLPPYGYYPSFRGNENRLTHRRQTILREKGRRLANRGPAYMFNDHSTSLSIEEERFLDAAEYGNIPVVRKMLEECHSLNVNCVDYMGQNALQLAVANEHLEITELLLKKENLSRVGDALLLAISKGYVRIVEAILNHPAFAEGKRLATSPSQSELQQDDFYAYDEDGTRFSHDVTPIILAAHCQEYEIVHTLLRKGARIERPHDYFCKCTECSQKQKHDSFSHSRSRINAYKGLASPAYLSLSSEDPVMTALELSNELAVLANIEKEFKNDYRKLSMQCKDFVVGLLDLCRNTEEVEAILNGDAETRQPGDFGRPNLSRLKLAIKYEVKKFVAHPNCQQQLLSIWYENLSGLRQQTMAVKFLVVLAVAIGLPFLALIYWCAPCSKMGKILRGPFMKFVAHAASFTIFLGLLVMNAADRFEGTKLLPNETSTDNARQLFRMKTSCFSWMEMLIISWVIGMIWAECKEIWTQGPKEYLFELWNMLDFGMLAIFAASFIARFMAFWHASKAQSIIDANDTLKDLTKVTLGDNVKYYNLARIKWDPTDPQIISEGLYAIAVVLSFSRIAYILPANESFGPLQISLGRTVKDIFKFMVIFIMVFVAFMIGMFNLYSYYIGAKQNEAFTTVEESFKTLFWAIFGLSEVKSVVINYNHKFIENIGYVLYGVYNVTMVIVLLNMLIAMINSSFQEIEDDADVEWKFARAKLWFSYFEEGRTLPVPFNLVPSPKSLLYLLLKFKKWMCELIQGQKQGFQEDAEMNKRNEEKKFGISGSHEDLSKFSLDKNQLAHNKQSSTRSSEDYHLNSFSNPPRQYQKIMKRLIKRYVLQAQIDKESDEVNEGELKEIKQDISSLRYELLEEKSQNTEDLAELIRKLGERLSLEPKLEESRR
TRPC6 inh: blocks the mouse TRPC6 cation channel | actives 1.1% (n = 310,000) | AID 2553 | HEK293-TRPC6, membrane potential dye, ACh-evoked depolarization; active compounds read low | B-score at 10 µM | Q61143;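 active = B-score under library mean minus 3 SD, initial fluorescence not abnormally high, positive integrated signal ratio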;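 also: B-score derived from integrated fluorescence ratio over the kinetic read; more negative B-score means stronger inhibition of depolarization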
TRPC4 block: blocks the mouse TRPC4 cation channel. Q9QUQ5. HEK293 TRPC4beta/mu-opioid, DAMGO-evoked Fluo4 calcium flux; active compounds read low. AID 2247. B-score at 10 µM. actives 0.39% (n = 300,000);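 active = B-score over 3 SD under the library average, no early fluorescence shift, positive overall ratio signal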
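Test system – stable TRPC4beta/mu-opioid receptor HEK293 cells · Probe or stimulus – DAMGO, a submaximal dose followed by a maximal one · Dosing – one concentration per compound · Signal – Fluo4 calcium fluorescence by kinetic imaging, 5 s 1 Hz baseline · Evaluation – per-well B score of integrated baseline-normalized Fluo4 ratio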
TRPC4 potent: allosteric potentiators of mouse TRPC4 channel | actives 0.42% (n = 310,000) | HEK293 TRPC4beta/mu-opioid, DAMGO EC20, Fluo-4 Ca2+ flux; active compounds read high | B-score at 10 µM;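 active = B-score of calcium response area above 5 SD of library B-scores, with initial fluorescence ratio within 5 SD of library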;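 also: B-score of integrated fluorescence ratio over time as area under calcium response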
Numbers without * were called inactive; i = inactive.

SMILES	TRPC4 act	TRPC6 act	TRPC6 inh	TRPC4 block	TRPC4 potent
CC1(c2ccc3ccccc3c2)NC(=O)N(CC(=O)NCC(C)(C)N2CCOCC2)C1=O (stereo not given)	i	i	i	i	i
COc1ccc(-c2cc(C)no2)cc1S(=O)(=O)N(C)c1ccc(C)cc1	i	i	i	i	i
CCOC(=O)c1cnc(-n2nc(C)cc2C)nc1NC1CCCCC1	i	i	i	i	18*
O=c1c2c3c(sc2nc(NCCO)n1-c1ccccc1)CCCC3	i	i	i	i	i
O=C(N/N=C/c1cccs1)C1COc2ccccc2O1 (stereo not given)	i	i	i	i	i
Cc1cc(Nc2ncc(Cl)cc2Cl)n(-c2ccccc2C)n1	i	i	i	-7*	i
CC1(C)C(=O)Nc2ccccc2N1C(=O)COC(=O)C1CCCCC1	i	i	i	i	10*
Cc1cccc(CN2CCCC(C(=O)c3ccc4c5c(cccc35)CC4)C2)n1 (stereo not given)	i	i	i	i	i
COc1cc(OC)c(CN2CCC(Cc3ccccc3)CC2)cc1Br	108*	i	i	i	i
CC(=O)Oc1ccc(C(=O)Nc2ccc(C3(C#N)CCCC3)cc2)cc1	i	i	i	i	i
COc1cccc(CC(=O)NC2CCCN(Cc3ccc(Cl)cc3)C2)c1 (stereo not given)	i	i	i	i	14*
COc1cccc(C(C(=O)NC2CCCCC2)N(C(=O)c2csnn2)C2CC2)c1 (stereo not given)	i	i	i	i	i
CCC(C)(C)n1nnnc1C(c1cccnc1)N1CCC(Cc2ccccc2)CC1 (stereo not given)	i	i	i	-6*	i
Cc1ccc([C@@H]2[C@@H]3C(=O)N(C)C(=O)[C@@H]3[C@]3(Cc4ccccc4)C(=O)N(Cc4ccccn4)CC(=O)N23)o1	i	i	i	i	i
CN(C)C(CNC(=O)Cc1cccc(C(F)(F)F)c1)c1ccccc1 (stereo not given)	161*	i	i	-7*	i
Cc1cc(C)nc(/N=C(\N)Nc2ccc(OCc3ccccc3)cc2)n1	61*	i	i	i	i
Cc1[nH]c2ccccc2c(=O)c1CN1CCCCCC1	i	i	i	i	i
CC(C)(C)C(=O)NC(=S)NNC(=O)C(c1ccccc1)c1ccccc1	304*	i	i	i	i
Cc1cc(N)n(-c2ccc(S(=O)(=O)c3ccc(C(C)C)cc3)cc2)n1	i	i	i	i	i
Cc1ccc(Oc2ccccc2/C=N/O)cc1	i	i	i	-7*	i
Cc1cc(C)n(CC(=O)Nc2ccc(N3CCOCC3)c(Cl)c2)c(=O)c1C#N	i	i	i	i	i
Cc1cc(C(=O)N(C)CC(=O)Nc2cccc(F)c2)no1	i	i	i	i	i
COc1ccc(/C=C\c2cc(OC)c(OC)cc2CC[N+](C)(C)C)cc1OC	i	i	-7.7*	i	i
CCCOc1ccc(C(=O)NNC(=S)NC(=O)c2cccs2)cc1	175*	i	i	i	i
COc1cc(OC)cc(-c2nnc(SCC(=O)Nc3cccc(C(=O)O)c3)s2)c1	i	i	i	i	i
SMILES	TRPC4 act	TRPC6 act	TRPC6 inh	TRPC4 block	TRPC4 potent
CCCN(CCC)CCCNC(=O)CS(=O)Cc1nc(-c2ccc(OC)c(OC)c2)oc1C (stereo not given)	64*	i	i	i	i
S=C(N/N=C/c1cccc2ccccc12)Nc1cccc(Cl)c1	i	i	i	i	i
Cc1cccc(OCCn2ccnc2)c1	i	i	i	i	i
COC(=O)c1ccc(NC(=O)CCN2CCN(Cc3ccccc3)CC2)cc1	i	i	i	i	27*
Cc1cc(OCCn2ccnc2)cc(C)c1Cl	129*	i	i	i	i
Cn1c(-c2ccccc2)cnc1NCc1ccc(F)cc1	i	i	i	-7*	i
CCC(=O)c1cc2c(C)cc(=O)oc2c(C)c1OC(=O)C(C)C	i	i	i	-6*	i
